Experimental data reported in ChEMBL document CHEMBL1145024, “Unique structure-activity relationship for 4-isoxazolyl-1,4-dihydropyridines” (J Med Chem, 2003).
pIC50: −log10 of the molar value.

Assays:
Homo sapiens = organism: Homo sapiens; test: Percent recovery of Human embryonic kidney tsa-201 cells; type: functional
[1] = Maximum inhibition of L-type calcium channel expressed in HEK tsa-201 cells from Patch Clamp analysis; type: functional, HEK293
Method in brief: (§1)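 Whole-cell patch clamp on GFP-positive tsa-201 cells transiently co-transfected (calcium phosphate) with α1C, β1b, α2-δ and GFP, then held at 28 °C for 2–4 days. Bath contained 5 mM BaCl2 as the charge carrier (pH 7.2), and pipettes held CsMS/EGTA. Currents were elicited from −80 mV to test potentials. Compound was diluted from a 10 mM DMSO stock and microperfused, and dose–response curves were fitted individually.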

[2] = Inhibition of L-type calcium channel subunits alpha1C, beta1b, and alpha2-delta subunits expressed in Human embryonic kidney tsa-201 cells; type: cell-based; method in brief: as §1

SMILES	Recovery (Homo sapiens) [%]	Max inhibition [1]	pIC50 [2]
CCOC(=O)C1=C(C)N=C(C)/C(=C(/O)OCC)C1c1c(-c2cc(Cl)ccc2OC)noc1C (stereo not given)	82	33	5.16
CCOC(=O)C1=C(C)N=C(C)/C(=C(/O)OCC)C1c1c(C)noc1C (stereo not given)	87	100	5.09
CCOC(=O)C1=C(C)N=C(C)/C(=C(/O)OCC)C1c1c(-c2ccc(Cl)cc2)noc1C (stereo not given)	77	100	–
CCOC(=O)C1=C(C)N=C(C)/C(=C(/O)OCC)C1c1c(C)noc1CCc1cccc(OC)c1 (stereo not given)	49	100	5.80
COC(=O)C1=C(C)N=C(C)/C(=C(/O)OC)C1c1c(-c2ccc(Br)cc2)noc1C (stereo not given)	60	88	6.24
CCOC(=O)C1=C(C)N=C(C)/C(=C(/O)OCC)C1c1c(C)noc1CCc1ccc2ccccc2c1 (stereo not given)	41	100	5.93
CCOC(=O)C1=C(C)N=C(C)/C(=C(/O)OCC)C1c1c(-c2ccccc2Cl)noc1C (stereo not given)	65	70	5.01
CCOC(=O)C1=C(C)N=C(C)/C(=C(/O)OCC)C1c1c(-c2ccccc2OC)noc1C (stereo not given)	69	55	–
CCOC(=O)C1=C(C)N=C(C)/C(=C(/O)OCC)C1c1c(C)noc1CCc1cccc2ccccc12 (stereo not given)	43	76	6.33
COC(=O)C1=C(C)N=C(C)/C(=C(/O)OC)C1c1c(-c2ccc(Cl)cc2)noc1C (stereo not given)	64	85	5.76
CCOC(=O)C1=C(C)N=C(C)/C(=C(/O)OCC)C1c1c(-c2cccc(Cl)c2)noc1C (stereo not given)	65	100	5.70
CCOC(=O)C1=C(C)N=C(C)/C(=C(/O)OCC)C1c1c(C)noc1CCc1ccccc1 (stereo not given)	46	100	5.75
COC(=O)C1=C(C)N=C(C)/C(=C(/O)OC)C1c1c(-c2ccc(F)cc2)noc1C (stereo not given)	66	93	5.57
CCOC(=O)C1=C(C)N=C(C)/C(=C(/O)OCC)C1c1c(C)noc1CCc1cccc(Br)c1 (stereo not given)	48	100	6.89
